Tests used:
[1] = Stability of the compound in water-methanol mixture (1:1) assessed as drug recovery; format: physicochemical; conditions: buffer
[2] = Tmax in Sprague-Dawley rat plasma at 0.13 mg/kg, po administered as LKT formulation measured for 24 hrs by UPLC-MS/MS analysis; format: ADME, organism-based
Method in brief: (§1)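 Jugular-cannulated male SD rats (225 ± 25 g, n = 4) were fasted 12–16 h and given one oral gavage of LKT (366 mg/kg) or OPMS liquid (0.8 mL/kg) in water at 4 mL/kg, with dosing normalized to MTG human equivalent dose. Plasma was sampled from predose to 24 h and measured by UPLC–MS/MS (LLOQ 1 ng/mL). Cmax and Tmax were read from the observed data; Cmax/dose was also reported. Mean ± SEM.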

[3] = AUC(0 to 24 hrs) in Sprague-Dawley rat plasma at 0.13 mg/kg, po administered as LKT formulation measured for 24 hrs by UPLC-MS/MS analysis; format: ADME, organism-based; parameters: route oral, time 24 hrs, dose 0.13 mg/kg
[4] = Tmax in Sprague-Dawley rat plasma at […], po administered as OPMS liquid formulation measured for 24 hrs by UPLC-MS/MS analysis; format: ADME, organism-based; conditions: dose 0.18 mg/kg
[5] = Cmax in Sprague-Dawley rat plasma at […], po administered as OPMS liquid formulation measured for 24 hrs by UPLC-MS/MS analysis; format: ADME, organism-based; parameters: route oral, time 24 hrs, dose 0.18 mg/kg
[6] = Dose normalized Cmax in po dosed rat plasma; format: ADME, organism-based; conditions: in vivo
[7] = Dose normalized AUC(0 to 24 hrs) in Sprague-Dawley rat plasma at […], po administered as OPMS liquid formulation measured for 24 hrs by UPLC-MS/MS analysis; format: ADME, organism-based; conditions: in vivo, dose 0.18 mg/kg
[8] = Dose normalized Cmax in Sprague-Dawley rat plasma at 0.13 mg/kg, po administered as LKT formulation measured for 24 hrs by UPLC-MS/MS analysis; format: ADME, organism-based; conditions: in vivo; method in brief: as §1
[9] = Dose normalized AUC(0 to 24 hrs) in Sprague-Dawley rat plasma at 0.13 mg/kg, po administered as LKT formulation measured for 24 hrs by UPLC-MS/MS analysis; format: ADME, organism-based; conditions: in vivo
[10] = AUC(0 to 24 hrs) in Sprague-Dawley rat plasma at […], po administered as OPMS liquid formulation measured for 24 hrs by UPLC-MS/MS analysis; format: ADME, organism-based; parameters: route oral, dose 0.18 mg/kg, time 24 hrs
[11] = Dose normalized Cmax in Sprague-Dawley rat plasma at […], po administered as OPMS liquid formulation measured for 24 hrs by UPLC-MS/MS analysis; format: ADME, organism-based; conditions: in vivo, dose 0.18 mg/kg
[12] = Dose normalized AUC(0-24 hrs) in po dosed rat plasma; format: ADME, organism-based; conditions: in vivo
[13] = Stability of the compound in rat plasma assessed as drug recovery; format: ADME, cell-free
[14] = Drug uptake in Sprague-Dawley rat plasma at 0.79 mg/kg, po administered as LKT formulation measured within 1 hrs by UPLC-MS/MS analysis; format: ADME, organism-based; method in brief: as §1
[15] = Cmax in Sprague-Dawley rat plasma at 1.23 mg/kg, po administered as OPMS liquid formulation measured for 24 hrs by UPLC-MS/MS analysis; format: ADME, organism-based; parameters: route oral, time 24 hrs, dose 1.23 mg/kg; method in brief: as §1
[16] = Drug uptake in Sprague-Dawley rat plasma at 1.23 mg/kg, po administered as OPMS liquid formulation measured within 1 hrs by UPLC-MS/MS analysis; format: ADME, organism-based; method in brief: as §1
[17] = Cmax in Sprague-Dawley rat plasma at 0.79 mg/kg, po administered as LKT formulation measured for 24 hrs by UPLC-MS/MS analysis; format: ADME, organism-based; parameters: route oral, time 24 hrs, dose 0.79 mg/kg; method in brief: as §1
[18] = Tmax in Sprague-Dawley rat plasma at 1.23 mg/kg, po administered as OPMS liquid formulation measured for 24 hrs by UPLC-MS/MS analysis; format: ADME, organism-based; method in brief: as §1
[19] = Tmax in Sprague-Dawley rat plasma at 0.79 mg/kg, po administered as LKT formulation measured for 24 hrs by UPLC-MS/MS analysis; format: ADME, organism-based; method in brief: as §1
[20] = Tmax in Sprague-Dawley rat plasma at <0.1 mg/kg, po administered as OPMS liquid formulation measured for 24 hrs by UPLC-MS/MS analysis; format: ADME, organism-based; method in brief: as §1
[21] = Tmax in Sprague-Dawley rat plasma at <0.1 mg/kg, po administered as LKT formulation measured for 24 hrs by UPLC-MS/MS analysis; format: ADME, organism-based; method in brief: as §1
[22] = AUC(0 to 24 hrs) in Sprague-Dawley rat plasma at <0.1 mg/kg, po administered as LKT formulation measured for 24 hrs by UPLC-MS/MS analysis; format: ADME, organism-based; parameters: route oral, time 24 hrs, dose <0.1
[23] = Cmax in Sprague-Dawley rat plasma at <0.1 mg/kg, po administered as LKT formulation measured for 24 hrs by UPLC-MS/MS analysis; format: ADME, organism-based; parameters: route oral, time 24 hrs, dose <0.1; method in brief: as §1
[24] = AUC(0 to 24 hrs) in Sprague-Dawley rat plasma at <0.1 mg/kg, po administered as OPMS liquid formulation measured for 24 hrs by UPLC-MS/MS analysis; format: ADME, organism-based; parameters: route oral, time 24 hrs, dose <0.1
[25] = Cmax in Sprague-Dawley rat plasma at <0.1 mg/kg, po administered as OPMS liquid formulation measured for 24 hrs by UPLC-MS/MS analysis; format: ADME, organism-based; parameters: route oral, time 24 hrs, dose <0.1; method in brief: as §1

Structure (SMILES): CC[C@@H]1CN2CCc3c([nH]c4ccccc34)[C@@H]2C[C@@H]1/C(=C\OC)C(=O)OC [CORYNANRHEIDINE]
- Drug recovery [1]: > 80%
- Tmax [2]: 60 min
- AUC(0-t) at 24 h [3]: 8.2 ng·h/mL
- Tmax at 24 h [4]: 186 min
- Cmax at 24 h [5]: 3.1 ng/mL
- Cmax/dose [6]: 10.7 ng/mL
- AUC/dose [7]: 152.2 kg·ng·h/mL/mg
- Cmax/dose [8]: 14 kg·ng/mL/mg
- AUC/dose [9]: 63.1 kg·ng·h/mL/mg
- AUC(0-t) at 24 h [10]: 30.4 ng·h/mL
- Cmax/dose [11]: 15.6 kg·ng/mL/mg
- AUC/dose [12]: 138.8 kg·ng·h/mL/mg
- Drug recovery [13]: > 90%

Structure (SMILES): CC[C@H]1CN2CCc3c([nH]c4cccc(OC)c34)[C@@H]2C[C@@H]1/C(=C\OC)C(=O)OC
- Drug recovery [1]: > 80%
- concentration at 1 h [14]: < 1 ng/mL
- Cmax [15]: 2.9 ng/mL
- concentration at 1 h [16]: < 1 ng/mL
- Cmax [17]: 2.9 ng/mL
- Tmax [18]: 5 min
- Drug recovery [13]: > 90%
- Tmax [19]: 10 min

Structure (SMILES): CC[C@@H]1CN2CC[C@@]3(O)C(=Nc4cccc(OC)c43)[C@@H]2C[C@@H]1/C(=C\OC)C(=O)OC
- Drug recovery [1]: > 80%
- Tmax [20]: 186 min
- Tmax [21]: 54 min
- AUC(0-t) at 24 h [22]: 17.4 ng·h/mL
- Cmax [23]: 4.3 ng/mL
- AUC(0-t) at 24 h [24]: 41 ng·h/mL
- Drug recovery [13]: > 90%
- Cmax [25]: 4 ng/mL

Structure (SMILES): CC[C@@H]1CN2CC[C@]3(C(=O)Nc4ccccc43)[C@@H]2C[C@@H]1/C(=C\OC)C(=O)OC [CORYNOXINE B]
- Drug recovery [1]: > 80%
- Drug recovery [13]: > 90%

Structure (SMILES): COC(=O)C1=CO[C@@H](C)[C@H]2CN3CC[C@]4(C(=O)Nc5ccccc54)[C@@H]3C[C@H]12
- Drug recovery [1]: > 80%
- Drug recovery [13]: > 90%
